{"data": "Assay results collected from several papers", "target": "5-hydroxytryptamine receptor 3A (HTR3A, Homo sapiens, UniProt P46098)", "concentration": "10 µM", "Residues used in one study (P46098 24-478)": "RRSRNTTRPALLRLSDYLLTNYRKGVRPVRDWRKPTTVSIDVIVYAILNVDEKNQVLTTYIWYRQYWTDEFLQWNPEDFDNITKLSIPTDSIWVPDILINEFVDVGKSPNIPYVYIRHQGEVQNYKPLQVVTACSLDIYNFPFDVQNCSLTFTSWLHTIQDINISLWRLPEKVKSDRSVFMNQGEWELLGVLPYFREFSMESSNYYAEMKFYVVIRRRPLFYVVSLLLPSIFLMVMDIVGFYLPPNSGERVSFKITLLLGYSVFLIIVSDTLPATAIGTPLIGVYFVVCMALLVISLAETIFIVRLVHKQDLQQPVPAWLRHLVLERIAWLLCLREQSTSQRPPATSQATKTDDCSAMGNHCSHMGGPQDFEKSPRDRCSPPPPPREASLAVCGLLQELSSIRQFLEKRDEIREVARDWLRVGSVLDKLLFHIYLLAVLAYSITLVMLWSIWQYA", "note": "Lines come from different studies, so protocols differ."}
{"SMILES": "O=C1N=C(N2CCCCN2)S/C1=C\\c1ccc(F)cc1O", "effect on": "ligand displacement", "method": "radioligand", "inhibition": "17%"}
{"SMILES": "CC[C@H](CC(=O)O)n1c(=O)c2ncccc2n(Cc2cn(C)c3cc(C)cc(C)c23)c1=O", "effect on": "cell-free assay", "inhibition": "0.31%"}
{"SMILES": "O=C(c1ccc(Cl)cc1)N(Cc1ccccc1)C1CCCCC1", "effect on": "ligand displacement", "method": "radioligand", "inhibition": "1.9%"}
{"SMILES": "N#Cc1cc(Cn2c(N3CCCC3)nc3ccccc32)ccc1F", "effect on": "cell-free assay", "inhibition": "-12.4%"}
{"SMILES": "COc1cc2c3c(c1OC)-c1cc4c(cc1CC3N(CC1CC1)CC2c1ccccc1)OCO4 (stereo not shown)", "effect on": "ligand displacement", "method": "radioligand", "inhibition": "-13.3%"}
{"SMILES": "COc1cc(NC(C)=O)c(Cl)cc1C(=O)Nc1nccs1", "effect on": "ligand displacement", "method": "radioligand", "inhibition": "15.9%"}
{"SMILES": "COc1cc(N[C@@H]2CCCC[C@]2(O)C(F)(F)F)ccc1F", "effect on": "cell-free assay", "inhibition": "11.6%"}
{"SMILES": "O=C(NC1C2CCN(CC2)C1Cc1cccnc1)c1cc2ccccc2o1 (stereo not shown)", "effect on": "ligand displacement", "method": "radioligand", "inhibition": "25%"}
{"SMILES": "CCCNc1nc2ccccc2n1Cc1ccc(Cl)cc1", "effect on": "cell-free assay", "inhibition": "-1.96%"}
{"SMILES": "CCN(CC)c1ccc(C2Nc3ccc(C(=O)c4ccccc4)cc3NC3=C2C(=O)CC(C)(C)C3)cc1 (stereo not shown)", "effect on": "ligand displacement", "method": "radioligand", "inhibition": "-5%"}
